# Source: PubChem BioAssay (several laboratories)
# This is a sample that favours compounds with a hit; in the whole collection about 2.9% have one here.
# ATG4B inh: inhibitors of human ATG4B cysteine protease; inhibition, % at 8.33 µM; 340,000 tested, 0.51% active; AID 504462; ATG4B cleavage of LC3-PLA2, NBD-HPC fluorescence, 1 h; in the data active means inhibition above about 40%
# Target sequence (Q9Y4P1 whole entry, looked up): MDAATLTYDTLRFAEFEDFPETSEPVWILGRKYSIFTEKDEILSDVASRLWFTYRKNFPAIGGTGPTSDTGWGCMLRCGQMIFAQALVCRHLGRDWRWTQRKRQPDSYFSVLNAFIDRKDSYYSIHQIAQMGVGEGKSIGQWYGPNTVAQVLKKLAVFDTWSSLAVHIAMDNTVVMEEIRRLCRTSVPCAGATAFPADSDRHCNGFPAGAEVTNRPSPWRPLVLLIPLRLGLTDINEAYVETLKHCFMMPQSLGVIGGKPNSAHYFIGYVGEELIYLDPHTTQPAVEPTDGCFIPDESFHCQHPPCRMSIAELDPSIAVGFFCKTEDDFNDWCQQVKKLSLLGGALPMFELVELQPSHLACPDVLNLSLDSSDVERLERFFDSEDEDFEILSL
# MEKK3 PB1 HTS: MEKK3-MEK5 PB1 interaction, increase or decrease | binding response (% of control), % at 10 µM | bead-based flow cytometry, Alexa488-MEK5 binding to MEKK3; actives lie on both sides; 0 = blocked by unlabeled MEK5, 100 = vehicle | AID 1529 | 290,000 tested, 1.4% active;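 active means binding response more than 3 SD above or below the average of its plate-row segment, actives on both sides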;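 further: Alexa488 bead fluorescence after subtracting the streptavidin-only scavenger bead signal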
# Dynein cargo inh: dynein cargo transport inhibition; 3617.4 mouse cells, GR-EGFP nuclear translocation imaging; test concentration mostly 20 µM; stimulated with dexamethasone, 1 µM; stronger effect = lower value; z-score, hits read low; 220,000 tested, 0.47% active;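 active means plate z-score of nuclear minus cytoplasmic receptor signal below a set negative limit, without overly bright fluorescence or cell loss, cut at about -3.5 in these data, passing the limit was not always enough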;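 further: z-score of nuclear minus cytoplasmic ring GR-EGFP intensity difference per well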
#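 Buffer or medium: tetracycline-free induction medium containing charcoal-stripped FBS / Reagent: dexamethasone agonist, 1.0 µM final, for 30 min / Technique: automated 10x imaging of fixed Hoechst-stained cells / Times: induction 48 h, compound 1 h, agonist 30 min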
# MEKK2 WT-MEK5: raises or lowers MEK5 binding to wildtype human MEKK2 PB1 domain. Q9Y2U5. bead flow cytometry, Alexa488-MEK5 binding to MEKK2 WT; actives lie on both sides. binding response (% of control), % at 10 µM. 290,000 tested, 1.1% active. AID 1531; in the data active means binding response below about 67% or above about 130%
# B2AR ag: agonists of human beta-2 adrenergic receptor inducing internalization; P07550; Am2.2-beta2AR cells, FAP receptor internalization, flow cytometry; response, % (concentration not given with the values); 340,000 tested, 0.43% active; AID 504454;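 active means response above a set limit, near 3 SD of response in nonfluorescent compounds, cut at about 42% in these data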
# MEKK2 mut-MEK5: signal of MEK5 binding to mutant human MEKK2 PB1 domain. bead flow cytometry, Alexa488-MEK5 binding to MEKK2 mutant. percent response, % at 10 µM. 290,000 tested, 0.35% active. AID 1530; in the data active means percent response above about 24%, passing the limit was not always enough
# Dynein confirm: dynein cargo transport inhibition, confirmation | shares compounds with Dynein cargo inh | 3617.4 GR-EGFP nuclear translocation imaging, dexamethasone-induced | calls only at 20 µM | 1,000 tested, 69% active;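 active means inhibition of receptor movement into the nucleus at or above a set limit in both runs, with normal cell brightness and cell count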;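 further: dexamethasone at 1 µM final in well for 30 min; nuclear minus cytoplasmic GR-EGFP mean intensity difference in channel 2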
# Numbers stand for hits; . = inactive; / = no result shown; + = active, no number.
SMILES,ATG4B inh,MEKK3 PB1 HTS,Dynein cargo inh,MEKK2 WT-MEK5,B2AR ag,MEKK2 mut-MEK5,Dynein confirm
CCOC(=O)/C(=C\c1cccnc1)C(=O)c1cc(C(C)=O)c(Nc2ccccc2)s1,.,.,-5.68,.,103.8,.,+
CC(C)CCn1c(=O)c2ccccc2n2c(CCl)nnc12,.,.,-4.48,.,.,.,+
COc1cc(NC(=O)C/C(C)=N/NC(=O)Cc2ccc(Cl)cc2)c(OC)cc1Cl,.,.,.,.,.,.,/
COc1ccc(-c2nnc(SCc3ccccc3F)o2)cc1OC,.,.,.,.,.,.,/
CC(=O)OCCNc1cc(Sc2nc3ccccc3[nH]2)c2nonc2c1[N+](=O)[O-],.,.,.,.,.,.,/
COc1ccc(-c2cccc([C@H]3[C@@H]4C=CCC[C@@]4(C)C(=O)N3Cc3ccccc3)c2)cc1,.,.,-3.6,.,.,.,+
Cc1ccc(NC(=O)C(c2ccccc2)c2ccccc2)nc1,.,.,/,.,.,.,/
Oc1ccccc1N1CCN(CC(O)COC2CCCc3ccccc32)CC1 (stereo unspecified),.,.,/,.,.,.,/
CC(C)(C)n1nnnc1C(c1cccnc1)N1CCN(c2cccc(C(F)(F)F)c2)CC1 (stereo unspecified),.,.,.,.,.,.,/
O=C(Cc1ccccc1)Nc1cccc(N2C(=O)C=CC2=O)c1,.,.,-4.71,.,.,.,+
COc1ccc(-n2cccc2/C=C/[N+](=O)[O-])cc1,.,.,-3.84,.,.,.,+
CSc1cccc(NS(=O)(=O)c2cn(C)cn2)c1,.,.,/,.,.,.,/
CCOC(=O)c1c(C)oc2c1c(C(c1ccncc1)N1CCOCC1)c(O)c1ccccc12 (stereo unspecified),.,.,-3.54,.,/,.,.
O=C(Cc1ccccc1Cl)Nc1cccnc1,.,.,.,.,.,.,/
O=[N+]([O-])c1ccc(-n2nnnc2-c2ccccc2)c([N+](=O)[O-])c1,.,.,-6.59,.,.,.,+
CCOCCCN(C)C1CCN(S(=O)(=O)c2csc(C(N)=O)c2)CC1,.,.,/,.,.,.,/
C=C1C(=O)C=C2CN(C(=O)c3ccccc3)[C@@](Cc3ccc(F)cc3)(C(=O)OC)[C@@H]12,.,.,-4.96,.,79.3,.,+
CN(Cc1ccccc1)C(=O)c1cccc(NC(=O)Cc2ccc(NC(=O)C3CCCN(C(=O)c4ccccc4)C3)cc2)c1 (stereo unspecified),.,/,/,/,.,/,/
COc1ccc2cc1Oc1ccc(cc1)C[C@H]1c3c(cc(OC)c4c3Oc3c(ccc5c3[C@H](C2)N(C)CC5)O4)CCN1C,.,/,/,/,.,/,/
O=C(/C=C/C=C/c1ccccc1)c1ccco1,.,.,-4.33,.,.,.,.
Nc1ccccc1C(=O)N/N=C1/C2CN3CCN(C2)CC1(Cc1ccccc1)C3,.,.,.,.,.,.,/
N#C/C(=C/c1ccc(Br)o1)C(N)=O,.,.,.,.,.,.,/
CCN1C/C(=C/c2cccc([N+](=O)[O-])c2)C(=O)/C(=C/c2cccc([N+](=O)[O-])c2)C1,.,.,-3.98,.,87.2,.,+
CC(=O)NCc1ccc(C(=O)CCl)cc1,.,.,-6.81,.,.,.,+
CCCCCn1c(=O)c2ccccc2n2c(CCl)nnc12,.,.,-6.46,.,.,.,+
SMILES,ATG4B inh,MEKK3 PB1 HTS,Dynein cargo inh,MEKK2 WT-MEK5,B2AR ag,MEKK2 mut-MEK5,Dynein confirm
CCCN1CCN(CCCNC(=S)Nc2ccc3nc(N4CCN(CC)CC4)cc(C)c3c2)CC1,.,.,.,.,.,.,/
Cc1ccccc1C1=N/C(=C/c2cccs2)C(=O)O1,.,.,.,.,.,.,/
CC(=O)N(C)Cc1ccc(C(=O)CCl)cc1,.,.,.,.,.,.,+
C[C@]12c3[nH]c4ccc(Cl)cc4c3CCN1C(=O)[C@@H](CC(=O)NCCN1CCOCC1)C[C@@H]2C(=O)N1CCCCC1,.,/,/,/,.,/,/
CCN1/C(=C/C=C/c2oc3ccc4ccccc4c3[n+]2CC)Oc2ccc3ccccc3c21,91.0,/,-7.1,/,/,/,+
Cc1cnc(C(=O)OCc2cc(=O)n3c(C)cccc3n2)cn1,.,/,/,/,.,/,/
COC(=O)C(=Cc1ccccc1[N+](=O)[O-])C(=O)OC,.,.,-5.37,.,.,.,+
Cc1ccc(/C=N/NC(=O)CNC(=O)COc2ccccc2)cc1,.,.,.,.,.,.,/
CCOC(=O)c1c(NC(=O)C2CCCCC2)sc2c1CCN(C(C)C)C2,.,.,/,.,.,.,/
CCCCCCc1cc2cc(C(=O)NC)c(=N)oc2cc1O,.,.,-7.46,.,.,.,+
CC1=CC(=Nc2c(C)n(C)n(-c3ccccc3)c2=O)C=CC1=O,/,.,-3.67,.,/,.,+
COc1ccc(CCN2CC(C(=O)OCC(=O)NC(C)c3cccc(Cl)c3)CC2=O)cc1OC (stereo unspecified),.,/,/,/,.,/,/
CC(=O)NCc1ccc(C(=O)CCl)s1,.,.,-4.98,.,.,.,+
O=C1N[C@@H](Cc2c[nH]c3ccccc23)C(=O)N[C@H]1Cc1ccccc1,.,/,/,/,.,/,/
COc1ccc(-c2[nH]ncc2CN2CCN(c3ccccn3)CC2)c(OC)c1,.,.,.,.,.,.,/
O=C(/C=C/c1cccc([N+](=O)[O-])c1)n1cnc2ccccc21,.,.,-5.07,.,.,.,+
